High-throughput results from PubChem.
b-catenin transl – modulators of beta-catenin nuclear translocation, primary screen, imaging, HeLa cells, immunofluorescence, high-content; AID 1665, 2009; nuclear translocation activity, % at 5 µM; 0.3% of 190,000 active;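 active means nuclear translocation activity above 50% at 5 µM, with a well cell count of 50 or more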;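 further: per-cell ratio of nuclear to cytoplasmic median beta-catenin stain intensity; plate controls were DMSO negative control for no effect and GSK-3 inhibitor IX positive control for full effect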
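Read-out: Nuclear/cytoplasmic beta-catenin signal ratio, % activation | Assay system: Human HeLa cell line | Times: 24 h compound exposure at 37°C, 5% CO2 | Signal: Fluorescence imaging of beta-catenin antibody stain plus DAPI | Dosing: 5 µM primary, 0.02–20 µM confirmation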
Lmaj promast – Leishmania major promastigote growth inhibition, primary screen. Leishmania major promastigotes, resazurin fluorescence viability. inhibition, % at 10 µM. 9% of 200,000 active. AID 1063, 2008; in the data active means inhibition above about 50%;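 further: promastigotes grown with compound for 44 hours at 28 °C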
BaF3 tox – parental Ba/F3 cell viability inhibition, counter-screen for JAK2V617F inhibitor project, murine pro-B, CellTiter-Glo luminescence; CellTiter-Glo ATP luminescence; inhibition, % at 5.6 µM; 1.1% of 220,000 active; AID 1486, 2009;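 active means inhibition above a per-campaign cutoff, the mean inhibition of all tested compounds plus 3 SD, cut at about 27% in these data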;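 further: 0% = DMSO wells and 100% = JAK Inhibitor I control wells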
Ba/F3 V617F tox – reduced viability of JAK2V617F-dependent Ba/F3 cells, primary screen, JAK2V617F inhibitor project, cell-based, Ba/F3 EpoR-JAK2V617F, luminescence | ATP luminescence | inhibition, % at 5.6 µM | 1.1% of 220,000 active;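 active means inhibition above the campaign mean plus 3 SD over all tested compounds, cut at about 24% in these data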;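 further: cytokine-independent growth of Ba/F3 cells driven by EpoR plus mutant JAK2; 0% = DMSO-treated cells and 100% = JAK inhibitor I control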
MT stabilizer – microtubule stabilizers in HeLa cells, primary screen, imaging, high-content imaging; HeLa tubulin immunostaining HCS, 24 h; share of cells brighter than vehicle mean+2SD; % tubulin-high responders, % at 10 µM; 0.83% of 200,000 active; AID 2205, 2009;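 active means plate Z-score above 3 for both tubulin-high and condensed-nucleus cell shares, with cell loss under 80%, at 10 µM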;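 further: anti alpha tubulin signal scored within the nucleus-defined area of each cell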
APP transl inh – inhibitors of APP translation via 5'UTR reporter, primary screen, APP 5'UTR luciferase, SH-SY5Y cells. AID 1285, 2008. 0.82% of 190,000 active. inhibition, % at 2 µM. SH-SY5Y APP 5'UTR-luciferase reporter, luminescence;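 active means inhibition above a set limit, derived from the sample mean plus 3 SD, cut at about 45% in these data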
* hit, by the source's call; . = no result shown. Rows were chosen to be rich in hits. Some 9.6% of all compounds tested hit in one or more screens of this group.

SMILES	b-catenin transl	Lmaj promast	BaF3 tox	Ba/F3 V617F tox	MT stabilizer	APP transl inh
COC(=O)C1=C(C)N(Cc2ccco2)C(=O)/C1=C\c1ccc([N+](=O)[O-])cc1	-3	99*	-1	-1	6	8
CCCCS(=O)(=O)Nc1ccc(Cc2ccncc2)cc1	-1	-4	3	-5	3	-20
CCOC(=O)c1cnc(-n2nc(C)cc2C)nc1NCCc1ccccc1	-6	99*	4	-2	3	1
O=C(CCCOc1ccccc1)N1CCN(c2ccccc2)CC1	.	12	2	2	2	-24
CSc1nnc(-c2ccccc2Cl)n1N	0	3	11	6	2	-17
Cc1ccc(S(=O)(=O)N2CCN(CC(=O)NC3CCCc4ccccc43)CC2)c(C)c1 (centres undefined)	-6	13	6	1	3	12
Cc1cc(C(=O)NNc2ccc(F)cc2)no1	7	.	0	-2	.	.
Cc1cccc(NC(=O)C2(c3cccs3)CCOCC2)c1	2	-3	4	0	4	16
Cc1ccc2nc(-c3cccc(NC(=O)c4ccco4)c3)[nH]c2c1	-1	49	11	11	4	-44
Cc1ccc2cc(C(c3nnnn3C3CCCC3)N(Cc3ccccc3)Cc3ccco3)c(=O)[nH]c2c1 (centres undefined)	-2	80*	1	-1	3	-24
Cc1ccc(C(=O)/C=C/C(=O)c2ccc(C)cc2)cc1	-2	101*	2	-6	4	66*
COc1ccccc1CC(=O)Nc1ccc2nc(C)sc2c1	0	61*	5	4	7	-18
COc1cccc(OCc2nnc(SCC(=O)NCc3ccco3)n2CCc2ccccc2)c1	0	91*	8	-1	2	4
COc1cc2c(cc1NC(=S)NC(=O)/C=C/c1ccc(OC)c(OC)c1)oc1ccccc12	0	46	6	-3	1	-12
c1ccc(CN(Cc2cccs2)C(c2cccs2)c2nnnn2C2CCCC2)cc1 (centres undefined)	-2	89*	5	-3	4	-21
CNc1nc(NC#N)nc(SC)n1	0	.	-4	0	.	.
CCN(CC)c1ncnc2c1[nH]c1ccccc12	-2	60*	4	-2	3	-41
O=C(c1oc2ccccc2c1CSCc1ccccc1)N1CCN(c2ncccn2)CC1	0	50	6	1	3	1
CCN(CC)S(=O)(=O)c1cccc(-c2n[nH]c(=S)n2/N=C/c2ccc(Br)cc2)c1	-3	-13	94*	2	2	10
O=C(N/N=C/c1ccc(Cl)cc1)c1cc2c(s1)-c1ccccc1CC2	-3	-6	8	-1	35*	0
Cc1cc(C)n(-c2cc(N3CCN(S(=O)(=O)c4ccc(Cl)cc4)CC3)ccc2[N+](=O)[O-])n1	0	23	4	0	4	-4
CS(=O)(=O)N1CCc2cc(-c3csc(NC(=O)C(c4ccccc4)c4ccccc4)n3)ccc21	0	94*	8	4	2	12
CCOC(=O)/C(C#N)=C/c1cn(CCC(=O)O)nc1-c1ccc(Cl)cc1	-1	-4	2	-2	2	-22
O=C(Nc1ccc(OC(F)(F)F)cc1)Nc1cccc([N+](=O)[O-])c1	47	100*	7	2	7	-31
CC1=C(C(=O)Nc2ccccc2)C(c2ccc(C)o2)n2c(s/c(=C/c3ccccc3)c2=O)=N1 (centres undefined)	.	95*	9	4	1	-3
SMILES	b-catenin transl	Lmaj promast	BaF3 tox	Ba/F3 V617F tox	MT stabilizer	APP transl inh
CN(C)CCCCCCCCCCC(=O)/C=N/O	.	99*	8	1	2	1
CCC(=O)N1CCN(c2ccnc3cc(Cl)ccc23)CC1	1	.	-2	-1	.	.
Oc1ccccc1N1CCN(CC(O)COCc2ccccc2Cl)CC1 (centres undefined)	0	85*	-4	-2	4	7
O=C1c2ccccc2NC(c2ccc(-c3ccc(Br)cc3)o2)N1O (centres undefined)	-3	99*	3	0	1	7
CN(c1cccc(NC(=O)CSc2ccc(Cl)cc2)c1)S(C)(=O)=O	-3	74*	5	0	1	-7
Cc1ccc(S(=O)(=O)NC(=O)c2ccc(-c3ccc(-c4ccccc4)cc3)o2)c(C)c1	.	-9	0	-5	4	-8
Fc1ccc(CNC(=S)Nc2ccccc2Cl)cc1	0	16	6	2	2	7
COc1ccccc1C(=O)OCc1nc(N)nc(Nc2ccccc2C)n1	1	3	4	2	3	-22
CSc1nc2ccccc2cc1/C=C(\C#N)c1cccc(C)c1	.	-4	5	-1	27	-6
CNC(=S)Nc1ccc(OCc2ccccc2)cc1	2	-1	5	0	6	-17
COc1ccc(S(=O)(=O)NC2CC(C)(C)NC(C)(C)C2)cc1C(C)C	1	.	3	-4	.	.
CN(c1cccc(NC(=O)CN(c2ccc(C34CC5CC(CC(C5)C3)C4)cc2)S(C)(=O)=O)c1)S(C)(=O)=O	4	90*	5	3	5	-8
N=c1c2c(ncn1CCN1CCOCC1)Oc1ccc3ccccc3c1C2c1ccccc1 (centres undefined)	.	99*	2	1	3	4
Cc1c(N=C2C(=O)Nc3ccccc32)c(=O)n(-c2ccccc2)n1C	.	-7	2	-3	4	-6
COc1ccc(C(=O)C2CCCN(Cc3c[nH]c4ccccc34)C2)c(OC)c1 (centres undefined)	0	62*	6	6	2	8
COC(=O)c1[nH]c2cccc(OC)c2c1NC(=O)CCN1CCN(c2cccc(Cl)c2)CC1	-4	100*	6	1	2	6
CCN(CC)S(=O)(=O)c1ccc(NC(=S)NC(=O)CC(C)C)cc1	.	1	11	0	3	0
Cc1ccc(S(=O)(=O)N2CCN(CC(=O)NC3CCCc4ccccc43)CC2)cc1C (centres undefined)	-4	98*	4	-1	1	-9
O=C(COC(=O)c1cncc(Br)c1)NCc1ccc(Cl)cc1	1	.	4	0	.	.
Cn1c(SCC(=O)N/N=C/c2ccc([N+](=O)[O-])s2)nnc1-c1ccccc1	-1	100*	7	1	3	18
O=C(CN1CCN(Cc2ccccc2)CC1)N1CCCc2c1c(=O)oc1ccc(O)cc21	0	10	3	-2	35*	-11
CC(=O)c1ccc(OCCCC(=O)OCC(=O)N2CCN(c3ccccc3)CC2)cc1	1	-4	2	-3	1	-9
